Consider 37 sequences from the array DNA melting data of Ke et al. (doi:10.1101/2024.01.08.574731).

The nature of series [1]: melting temperature; fluorescence melt of hairpins on a sequencing array, two-state fit, raised by 9.35 °C to match UV melts. To be noted: sodium 0.088 M. An outline of the steps:
(§1)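 Bootstrapped two-state fits yielded melting temperature and folding enthalpy for library hairpins. Cy3 fluorescence, with annealed Cy3 and quencher oligos, was imaged on a sequenced MiSeq flow cell in 50 mM Na-HEPES pH 8.0, 25 mM NaCl in 2.5 °C steps up to 60 °C, and normalised to pre-quench Cy3 and to control constructs. Four replicates were combined by inverse variance, and fitted temperatures were raised by 9.35 °C to match UV melts.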

Series [2] in a line: folding enthalpy; higher = less favourable; fluorescence melt of hairpins on a sequencing array, two-state fit. To be noted: sodium 0.088 M. In short, it runs like this:
as §1

On to GAACCCGAAAGGGGTTC ((((((....))).))), for which the Tm in series [1] was 61.1 °C. Besides, the folding enthalpy in series [2] was -26 kcal/mol.
For the sequence GAGTACGGAAACGTGTTC ((..(((....)))..)), the Tm in series [1] was determined as 22.2 °C. In addition, the folding enthalpy in series [2] was -10.5 kcal/mol.
In the case of GCTATCGAAAGATCAAGC ((((((....)))..))), the Tm in series [1] came to 30.8 °C. Besides, the folding enthalpy in series [2] is -18.3 kcal/mol.
On the same counts, the results for GCGATGCGAAAGCAATGC ((..(((....)))..)) are 53.1 °C and -18.2 kcal/mol.
Consider GCCACCCGAAAGGGAGGC (((.(((....))).))), for which the Tm in series [1] is 67.8 °C. The folding enthalpy in series [2] is -44.3 kcal/mol.
Turning to GGTCATGGAAACATGGTC (..((((....))))..), the Tm in series [1] was 32.7 °C. Also, the folding enthalpy in series [2] was -17.6 kcal/mol.
Take GGGTTTGGAAACAAACTC (.(((((....))))).): the Tm in series [1] stood at 46.6 °C. The folding enthalpy in series [2] was -29.8 kcal/mol.
Consider GCAACGCGAAAGCCATGC (((..((....))..))), for which, in series [1], the Tm was determined as 29.1 °C. Moreover, the folding enthalpy in series [2] was -7.42 kcal/mol.
Turning to GCCGTAGGAAACTATGGC (((.(((....))).))), the Tm in series [1] amounted to 51.3 °C. Moreover, the folding enthalpy in series [2] is -34 kcal/mol.
Regarding GCGCCCGAAAGGGCCCGC ((((((....)))..))), the Tm in series [1] is 44.7 °C. Besides, in series [2], the folding enthalpy was -9.91 kcal/mol.
As to GTCGTCGAAAGACAAGAC ((((((....)))..))), in series [1], the Tm was 44.7 °C. The folding enthalpy in series [2] was -20 kcal/mol.
Consider GTGGTCGAAAGACGCCAC ((((((....)))..))), for which the Tm in series [1] was 39.6 °C. The folding enthalpy in series [2] is -15.9 kcal/mol.
With GTTCACACGAAAGTGAAC (((..(((....)))))), the Tm in series [1] is 49.2 °C. Also, in series [2], the folding enthalpy is -23.8 kcal/mol.
For GGTTGATCGAAAGATACC (((..(((....)))))), in series [1], the Tm amounted to 25.5 °C. For the same sequence, the folding enthalpy in series [2] was -8.74 kcal/mol.
On the same counts, the results for CGAGCGGAAACGCCTTCG ((((((....)))..))) are 32 °C and -10.7 kcal/mol.
On the same counts, the results for GCCGTGCGAAAGCAAAGC ((..(((....)))..)) are 40.4 °C and -9.19 kcal/mol.
On to GGTGTCGAAAGACTAACC ((((((....)))..))), for which, in series [1], the Tm turned out to be 40.4 °C. Moreover, the folding enthalpy in series [2] is -20.9 kcal/mol.
Taken in the same sequence, the figures for AGATTGAAAAATCT (((((....))))) were 28.9 °C and -10.8 kcal/mol.
GATAGAGGAAACTCTGTC ((.((((....)))).)): the Tm in series [1] turned out to be 38 °C. For the same sequence, the folding enthalpy in series [2] was -32.1 kcal/mol.
Consider GATCGAAGTTTCGATC ((((((....)))))), for which the Tm in series [1] was found to be 53.5 °C. Also, the folding enthalpy in series [2] was -44.8 kcal/mol.
On to GATCATTAAGATGATC ((((((....)))))), for which, in series [1], the Tm was determined as 46.4 °C. In addition, in series [2], the folding enthalpy was -34.8 kcal/mol.
Turning to CGGCCCGGAAACGGCCG (((.(((....)))))), the Tm in series [1] was 63.7 °C. For the same sequence, the folding enthalpy in series [2] is -31 kcal/mol.
On the same counts, the results for GGAAACGAAAGTTCTTCC ((((((....)))..))) are 32.2 °C and -14.9 kcal/mol.
On the same counts, the results for GATCTGCCGGCAGATC ((((((....)))))) are 62.3 °C and -53.3 kcal/mol.
For GTCAGCGAAAGCTTGGAC ((((((....)))..))), the Tm in series [1] was 38.2 °C. In addition, the folding enthalpy in series [2] is -13.9 kcal/mol.
In the case of GCACTGCGAAAGCCGTGC ((((.((....)).)))), in series [1], the Tm is 63.3 °C. In addition, the folding enthalpy in series [2] was -37.2 kcal/mol.
Taken in the same sequence, the figures for GATCGTACGACGATC ((((((...)))))) were 54.5 °C and -37.2 kcal/mol.
On to GCCGTCCCGAAAGGGGGC (((..(((....)))))), for which the Tm in series [1] was 49.4 °C. In addition, in series [2], the folding enthalpy was -17 kcal/mol.
Taken in the same sequence, the figures for GTTAACGAAAGTTACAAC ((((((....)))..))) were 25.6 °C and -12.3 kcal/mol.
Taken in the same sequence, the figures for GCCTCACGAAAGTGTGGC (((.(((....))).))) were 63.5 °C and -43.5 kcal/mol.
As to GATCCTTGAAAGGATC ((((((....)))))), the Tm in series [1] was 51.9 °C. The folding enthalpy in series [2] was -42.3 kcal/mol.
Take GCCTGGCGAAAGCTAAGC ((.(.((....)).).)): the Tm in series [1] was determined as 36.2 °C. The folding enthalpy in series [2] is -10.2 kcal/mol.
Consider GCGACCCATCGC ((((....)))), for which, in series [1], the Tm is 52.2 °C. The folding enthalpy in series [2] is -19.5 kcal/mol.
On to GAGTACGAAAGTAAGCTC ((((((....)))..))), for which, in series [1], the Tm amounted to 29.3 °C. Also, in series [2], the folding enthalpy is -14.9 kcal/mol.
For the sequence GGTTACGCGAAAGCGACC (((..(((....)))))), the Tm in series [1] was 37.2 °C. Also, in series [2], the folding enthalpy is -12.4 kcal/mol.
In the case of CGCGGAAGACTCCGCG ((((((....)))))), in series [1], the Tm was 62.8 °C. Further, in series [2], the folding enthalpy was -41.6 kcal/mol.
GCACGTCGAAAGACTTGC (((.(((....))).))): in series [1], the Tm came to 51.1 °C. Besides, in series [2], the folding enthalpy was -40.6 kcal/mol.
